Measurements as given in PMC8281356 (Chemical biology & drug design, 2021).
pIC50: −log10 of the molar value.

What was measured:
[1] = biological target: T1, ovine COX-1 (Ovis aries, UniProt P05979); experiment: COX fluorescent inhibitor screening kit; type: biochemical
T1 sequence (P05979 25-600): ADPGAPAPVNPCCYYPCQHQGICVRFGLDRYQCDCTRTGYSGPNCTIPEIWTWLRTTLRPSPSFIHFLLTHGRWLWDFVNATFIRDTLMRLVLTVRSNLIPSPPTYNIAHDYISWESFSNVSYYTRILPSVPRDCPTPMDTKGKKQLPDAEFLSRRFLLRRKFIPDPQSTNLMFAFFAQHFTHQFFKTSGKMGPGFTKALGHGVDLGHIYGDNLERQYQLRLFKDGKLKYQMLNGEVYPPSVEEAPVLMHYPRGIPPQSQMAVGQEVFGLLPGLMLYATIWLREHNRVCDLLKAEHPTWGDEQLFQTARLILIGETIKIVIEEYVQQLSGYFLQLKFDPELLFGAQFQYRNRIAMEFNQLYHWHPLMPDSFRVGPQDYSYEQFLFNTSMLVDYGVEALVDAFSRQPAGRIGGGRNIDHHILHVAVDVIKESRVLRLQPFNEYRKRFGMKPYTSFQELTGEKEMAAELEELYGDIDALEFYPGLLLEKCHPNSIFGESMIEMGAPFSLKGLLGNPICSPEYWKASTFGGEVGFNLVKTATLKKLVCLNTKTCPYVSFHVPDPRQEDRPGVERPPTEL
Summary of the method: (§1)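 Ovine COX-1 or human recombinant COX-2 with heme and ADHP in 100 mM Tris-HCl, pH 8.0. Test compound from 10 mM DMSO stock, final 2.5–100 μM. Arachidonic acid starts the reaction, 2 min at room temperature. Resorufin read at ex 535/em 590 nm. Percent inhibition vs no-inhibitor control; IC50 from concentration–inhibition curve, triplicate determinations.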

[2] = biological target: T2, human recombinant COX-2 (Homo sapiens, UniProt P35354); experiment: COX fluorescent inhibitor screening kit; type: biochemical
T2 sequence (P35354 18-604): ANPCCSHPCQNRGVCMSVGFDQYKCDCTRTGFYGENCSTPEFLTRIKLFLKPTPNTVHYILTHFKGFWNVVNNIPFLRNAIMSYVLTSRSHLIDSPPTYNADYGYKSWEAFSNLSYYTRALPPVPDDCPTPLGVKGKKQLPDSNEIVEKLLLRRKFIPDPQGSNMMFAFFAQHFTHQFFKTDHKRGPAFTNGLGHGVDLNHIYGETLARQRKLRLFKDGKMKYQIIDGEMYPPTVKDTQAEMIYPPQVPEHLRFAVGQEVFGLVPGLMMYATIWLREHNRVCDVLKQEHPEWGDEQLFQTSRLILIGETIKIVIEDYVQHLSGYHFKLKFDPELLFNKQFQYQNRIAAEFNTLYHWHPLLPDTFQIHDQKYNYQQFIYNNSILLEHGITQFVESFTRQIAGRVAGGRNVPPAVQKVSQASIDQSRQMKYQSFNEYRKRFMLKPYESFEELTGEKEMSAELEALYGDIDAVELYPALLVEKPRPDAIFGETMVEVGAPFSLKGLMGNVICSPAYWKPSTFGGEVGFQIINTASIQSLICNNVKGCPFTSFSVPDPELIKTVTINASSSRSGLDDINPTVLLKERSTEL
Summary of the method: as §1

SMILES	pIC50 [1]	pIC50 [2]
CC(=O)OC[C@H]1O[C@@H](OC(C)=O)[C@H](NC(=O)Cc2ccccc2Nc2c(Cl)cccc2Cl)[C@@H](OC(C)=O)[C@@H]1OC(C)=O [compound 3]	4.59	> 5.60
COc1ccc2c(c1)c(CC(=O)N[C@H]1[C@H](OC(C)=O)O[C@H](COC(C)=O)[C@@H](OC(C)=O)[C@@H]1OC(C)=O)c(C)n2C(=O)c1ccc(Cl)cc1 [compound 4]	4.60	4.47
CC(=O)OC[C@H]1O[C@@H](OC(C)=O)[C@H](NC(=O)c2ccccc2Nc2cccc(C)c2C)[C@@H](OC(C)=O)[C@@H]1OC(C)=O [compound 5, 1,3,4,6-Tetra-O-acetyl-2-deoxy-2-(2-((2,3-dimethylphenyl)amino)benzamido)-β-D-glucopyranose]	> 5.60	< 4.00
